According to ChEMBL document CHEMBL4689842, “EUbOPEN Chemogenomics Library wave 1” (2021):

Tested on: U2OS
Assay: Multiplex assay against U2OS
Format: toxicity, cell-based
Conditions: human
In short: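 Live cells were stained at seeding with Hoechst33342, BioTracker Green Microtubule Cytoskeleton Dye, MitoTracker Red and Annexin V Alexa Fluor 680. Following compound addition, they were imaged on a CQ1 microscope at 37°C and 5% CO2 and gated by CellPathfinder machine learning into Hoechst high-intensity objects or normal cells, with normal cells split into healthy, pyknosed or fragmented nuclei and pyknosed cells into mitotic or apoptotic. Tubulin, mitochondrial-mass and membrane-permeability phenotypes are per cents of healthy-nucleus cells.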

[1] = 12 h, 1 µM, compound concentration 1 uM, replicate 1
[2] = 12 h, 1 µM, compound concentration 1 uM, replicate 2
[3] = 12 h, 10 µM, compound concentration 10 uM, replicate 1
[4] = 12 h, 10 µM, compound concentration 10 uM, replicate 2
[5] = 24 h, 1 µM, compound concentration 1 uM, replicate 1
[6] = 24 h, 1 µM, compound concentration 1 uM, replicate 2
[7] = 24 h, 10 µM, compound concentration 10 uM, replicate 1
[8] = 24 h, 10 µM, compound concentration 10 uM, replicate 2
[9] = 48 h, 1 µM, compound concentration 1 uM, replicate 1
[10] = 48 h, 1 µM, compound concentration 1 uM, replicate 2
[11] = 48 h, 10 µM, compound concentration 10 uM, replicate 1
[12] = 48 h, 10 µM, compound concentration 10 uM, replicate 2

C[C@@H](NCCCc1cccc(C(F)(F)F)c1)c1cccc2ccccc12.Cl [CINACALCET HYDROCHLORIDE]
Population Fragmented Nuclei (%) [1]: 6% | Population Healthy Nuclei (%) [1]: 79% | Population Hoechst High Intensity Objects (%) [1]: 5% | Population Membrane Permeable-Phenotype (%) [1]: 4% | Population Mitochondria Different-Phenotype (%) [1]: 30% | Population Normal (%) [1]: 94% | Population Pyknosed Nuclei (%) [1]: 13% | Population Tubulin-Different-Phenotype (%) [1]: 40% | Total Cell Count [1]: 184 | Population Apoptotic (%) [2]: 33% | Population Fragmented Nuclei (%) [2]: 10% | Population Healthy Nuclei (%) [2]: 76% | Population Hoechst High Intensity Objects (%) [2]: 9% | Population Membrane Permeable-Phenotype (%) [2]: 11% | Population Mitochondria Different-Phenotype (%) [2]: 22% | Population Mitotic Cells (%) [2]: 66% | Population Normal (%) [2]: 90% | Population Pyknosed Nuclei (%) [2]: 12% | Population Tubulin-Different-Phenotype (%) [2]: 36% | Total Cell Count [2]: 52 | Population Apoptotic (%) [3]: 41% | Population Fragmented Nuclei (%) [3]: 14% | Population Healthy Nuclei (%) [3]: 60% | Population Hoechst High Intensity Objects (%) [3]: 9% | Population Membrane Permeable-Phenotype (%) [3]: 22% | Population Mitotic Cells (%) [3]: 58% | Population Normal (%) [3]: 90% | Population Pyknosed Nuclei (%) [3]: 24% | Population Tubulin-Different-Phenotype (%) [3]: 98% | Total Cell Count [3]: 155 | Population Apoptotic (%) [4]: 88% | Population Fragmented Nuclei (%) [4]: 20% | Population Healthy Nuclei (%) [4]: 23% | Population Hoechst High Intensity Objects (%) [4]: 7% | Population Membrane Permeable-Phenotype (%) [4]: 33% | Population Mitochondria Different-Phenotype (%) [4]: 93% | Population Mitotic Cells (%) [4]: 11% | Population Normal (%) [4]: 92% | Population Pyknosed Nuclei (%) [4]: 55% | Population Tubulin-Different-Phenotype (%) [4]: 93% | Total Cell Count [4]: 68 | Population Apoptotic (%) [5]: 29% | Population Fragmented Nuclei (%) [5]: 5% | Population Healthy Nuclei (%) [5]: 82% | Population Hoechst High Intensity Objects (%) [5]: 3% | Population Membrane Permeable-Phenotype (%) [5]: 4% | Population Mitochondria Different-Phenotype (%) [5]: 20% | Population Mitotic Cells (%) [5]: 70% | Population Normal (%) [5]: 96% | Population Pyknosed Nuclei (%) [5]: 12% | Population Tubulin-Different-Phenotype (%) [5]: 20% | Total Cell Count [5]: 205 | Population Apoptotic (%) [6]: 36% | Population Fragmented Nuclei (%) [6]: 8% | Population Healthy Nuclei (%) [6]: 69% | Population Hoechst High Intensity Objects (%) [6]: 7% | Population Membrane Permeable-Phenotype (%) [6]: 5% | Population Mitochondria Different-Phenotype (%) [6]: 26% | Population Mitotic Cells (%) [6]: 63% | Population Normal (%) [6]: 92% | Population Pyknosed Nuclei (%) [6]: 22% | Population Tubulin-Different-Phenotype (%) [6]: 17% | Total Cell Count [6]: 53 | Population Apoptotic (%) [7]: 72% | Population Fragmented Nuclei (%) [7]: 14% | Population Healthy Nuclei (%) [7]: 51% | Population Hoechst High Intensity Objects (%) [7]: 6% | Population Membrane Permeable-Phenotype (%) [7]: 46% | Population Mitochondria Different-Phenotype (%) [7]: 97% | Population Mitotic Cells (%) [7]: 28% | Population Normal (%) [7]: 93% | Population Pyknosed Nuclei (%) [7]: 34% | Population Tubulin-Different-Phenotype (%) [7]: 100% | Total Cell Count [7]: 157 | Population Apoptotic (%) [8]: 92% | Population Fragmented Nuclei (%) [8]: 15% | Population Healthy Nuclei (%) [8]: 32% | Population Hoechst High Intensity Objects (%) [8]: 24% | Population Membrane Permeable-Phenotype (%) [8]: 52% | Population Mitochondria Different-Phenotype (%) [8]: 88% | Population Mitotic Cells (%) [8]: 7% | Population Normal (%) [8]: 75% | Population Pyknosed Nuclei (%) [8]: 51% | Population Tubulin-Different-Phenotype (%) [8]: 82% | Total Cell Count [8]: 69 | Population Apoptotic (%) [9]: 38% | Population Fragmented Nuclei (%) [9]: 8% | Population Healthy Nuclei (%) [9]: 80% | Population Hoechst High Intensity Objects (%) [9]: 2% | Population Membrane Permeable-Phenotype (%) [9]: 3% | Population Mitochondria Different-Phenotype (%) [9]: 11% | Population Mitotic Cells (%) [9]: 61% | Population Normal (%) [9]: 97% | Population Pyknosed Nuclei (%) [9]: 11% | Population Tubulin-Different-Phenotype (%) [9]: 16% | Total Cell Count [9]: 293 | Population Apoptotic (%) [10]: 54% | Population Fragmented Nuclei (%) [10]: 14% | Population Healthy Nuclei (%) [10]: 70% | Population Hoechst High Intensity Objects (%) [10]: 6% | Population Membrane Permeable-Phenotype (%) [10]: 8% | Population Mitochondria Different-Phenotype (%) [10]: 18% | Population Mitotic Cells (%) [10]: 45% | Population Normal (%) [10]: 93% | Population Pyknosed Nuclei (%) [10]: 15% | Population Tubulin-Different-Phenotype (%) [10]: 12% | Total Cell Count [10]: 75 | Population Apoptotic (%) [11]: 70% | Population Fragmented Nuclei (%) [11]: 26% | Population Healthy Nuclei (%) [11]: 33% | Population Hoechst High Intensity Objects (%) [11]: 7% | Population Membrane Permeable-Phenotype (%) [11]: 58% | Population Mitochondria Different-Phenotype (%) [11]: 96% | Population Mitotic Cells (%) [11]: 29% | Population Normal (%) [11]: 92% | Population Pyknosed Nuclei (%) [11]: 39% | Population Tubulin-Different-Phenotype (%) [11]: 98% | Total Cell Count [11]: 176 | Population Apoptotic (%) [12]: 91% | Population Fragmented Nuclei (%) [12]: 18% | Population Healthy Nuclei (%) [12]: 35% | Population Hoechst High Intensity Objects (%) [12]: 22% | Population Membrane Permeable-Phenotype (%) [12]: 78% | Population Mitochondria Different-Phenotype (%) [12]: 89% | Population Mitotic Cells (%) [12]: 8% | Population Normal (%) [12]: 77% | Population Pyknosed Nuclei (%) [12]: 45% | Population Tubulin-Different-Phenotype (%) [12]: 94% | Total Cell Count [12]: 68
